Consider four compounds from article PMC7557569 (RSC Medicinal Chemistry, 2020).

Series [1] deals with T1, EphA3 (Homo sapiens, UniProt P29320).
T1 sequence (P29320 21-983): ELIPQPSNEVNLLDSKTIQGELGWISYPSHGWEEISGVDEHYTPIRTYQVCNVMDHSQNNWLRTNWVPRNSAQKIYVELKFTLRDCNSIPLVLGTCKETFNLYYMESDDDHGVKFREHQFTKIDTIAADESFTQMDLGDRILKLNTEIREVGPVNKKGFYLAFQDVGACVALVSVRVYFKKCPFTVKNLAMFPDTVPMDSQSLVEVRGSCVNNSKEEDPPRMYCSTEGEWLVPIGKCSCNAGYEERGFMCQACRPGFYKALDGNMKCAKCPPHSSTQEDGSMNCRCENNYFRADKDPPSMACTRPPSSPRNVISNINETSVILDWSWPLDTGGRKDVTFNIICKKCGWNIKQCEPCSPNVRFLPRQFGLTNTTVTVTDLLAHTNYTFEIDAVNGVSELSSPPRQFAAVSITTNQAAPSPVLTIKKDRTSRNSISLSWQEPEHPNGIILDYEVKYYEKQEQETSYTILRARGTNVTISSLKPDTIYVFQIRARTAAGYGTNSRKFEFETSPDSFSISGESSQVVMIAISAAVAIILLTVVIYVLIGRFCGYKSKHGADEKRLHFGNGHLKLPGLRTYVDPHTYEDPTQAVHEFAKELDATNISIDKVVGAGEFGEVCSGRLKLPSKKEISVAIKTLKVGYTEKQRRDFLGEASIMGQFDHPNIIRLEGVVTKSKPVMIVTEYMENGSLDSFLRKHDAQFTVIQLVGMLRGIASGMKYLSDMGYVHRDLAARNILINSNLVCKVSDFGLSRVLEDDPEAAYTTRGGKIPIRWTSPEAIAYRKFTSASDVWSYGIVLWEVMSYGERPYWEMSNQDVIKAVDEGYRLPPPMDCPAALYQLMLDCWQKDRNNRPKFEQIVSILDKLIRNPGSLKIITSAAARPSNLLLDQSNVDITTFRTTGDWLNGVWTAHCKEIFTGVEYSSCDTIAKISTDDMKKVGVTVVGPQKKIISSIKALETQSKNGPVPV
The conditions noted are these: EphA3, DSF; first generation inhibitors; ref 8d; cited from earlier work.

The test system of series [2] is human umbilical vein endothelial cells (HUVEC). The settings on record: HUVEC tube formation; previously developed inhibitors; cited from earlier work.
Series [3] relates to K-562 cell line. Description: NCI-60 cancer cell line panel, growth inhibition. The class given is cell-based. The settings on record: Homo sapiens, K562.
The test system of series [4] is RI-1 cell line xenograft. Description: Mouse xenograft model with the ABC DLBCL RI-1 cell line. The conditions noted are these: NOD-Scid mice, RI-1 xenograft; for tolerability / general toxicity and body weight: 100 mg kg^-1 IP. The class given is in vivo. A digest of the protocol: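 NOD-Scid mice were inoculated subcutaneously with RI-1 ABC-DLBCL cells (15 × 10^6). They were split into groups of n = 4 given test compound at 100 mg kg−1 IP once every 5 days, or control vehicle. Tumor volume (mm3) and body weight were followed to day 15.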

For `Cc1ccc(O)cc1-n1c(N)c(C(N)=O)c2nc3ccccc3nc21` [Compound 1], in series [1], the “Thermal shift (ΔTm)” value was 11.2 °C. Further, in series [2], the “inhibition of total branching points” value is reported as 23%, the “inhibition of total loops” value was 21% and the “inhibition of tube length” value was 9%.

On to `NC(=O)c1c(N)n(-c2ccc(NC(=O)Nc3cccc(C(F)(F)F)c3)cc2)c2nc3ccccc3nc12` [Compound 2], for which, in series [2], the “inhibition of total branching points” value was 9%, the “inhibition of total loops” value is on record as 13% and the “inhibition of tube length” value is on record as 5%.

On to `Cc1ccc(-n2nc(C(C)(C)C)cc2NC(=O)Nc2ccc(-n3c(N)c(C(N)=O)c4nc5ccccc5nc43)cc2)cc1` [Compound 8a], for which the GI50 in series [3] was found to be 31 nM. Moreover, the “tolerability / general toxicity and body weight” value in series [4] is reported as “very toxic already after the first dose”.

Regarding `CC(C)(C)c1cc(NC(=O)Nc2ccc(-n3c(N)c(C(N)=O)c4nc5ccccc5nc43)cc2)n(-c2ccc3ncccc3c2)n1` [Compound 8b], the 50% growth inhibitory concentration (GI50) in series [3] is below 10 nM. For the same compound, the “tolerability / general toxicity and body weight” value in series [4] is on record as “well tolerated with no general toxicity or body-weight loss”. The “xenograft tumor size versus control group” value in series [4] (100 mg kg^-1 IP once every 5 days, day 15) is “three times smaller”.

One may read the GI50 as the concentration that inhibits growth by half. A low value points to greater sensitivity of the cells.
